pKi: −log10 of the molar value.
Assays:
[1] = Selectivity ratio of Ki for SERT to Ki for DAT
[2] = target: Sodium-dependent dopamine transporter (Homo sapiens, UniProt Q01959); test: Displacement of [125I]-IPT from DAT transfected in pig LLC-PK1 cells by radioligand competition binding assay; assay type: cell-based
[3] = target: Sodium-dependent noradrenaline transporter (Homo sapiens, UniProt P23975); test: Displacement of [125I]-INXT from NET transfected in pig LLC-PK1 cells by radioligand competition binding assay; assay type: cell-based
Sodium-dependent noradrenaline transporter, sequence (P23975 whole entry): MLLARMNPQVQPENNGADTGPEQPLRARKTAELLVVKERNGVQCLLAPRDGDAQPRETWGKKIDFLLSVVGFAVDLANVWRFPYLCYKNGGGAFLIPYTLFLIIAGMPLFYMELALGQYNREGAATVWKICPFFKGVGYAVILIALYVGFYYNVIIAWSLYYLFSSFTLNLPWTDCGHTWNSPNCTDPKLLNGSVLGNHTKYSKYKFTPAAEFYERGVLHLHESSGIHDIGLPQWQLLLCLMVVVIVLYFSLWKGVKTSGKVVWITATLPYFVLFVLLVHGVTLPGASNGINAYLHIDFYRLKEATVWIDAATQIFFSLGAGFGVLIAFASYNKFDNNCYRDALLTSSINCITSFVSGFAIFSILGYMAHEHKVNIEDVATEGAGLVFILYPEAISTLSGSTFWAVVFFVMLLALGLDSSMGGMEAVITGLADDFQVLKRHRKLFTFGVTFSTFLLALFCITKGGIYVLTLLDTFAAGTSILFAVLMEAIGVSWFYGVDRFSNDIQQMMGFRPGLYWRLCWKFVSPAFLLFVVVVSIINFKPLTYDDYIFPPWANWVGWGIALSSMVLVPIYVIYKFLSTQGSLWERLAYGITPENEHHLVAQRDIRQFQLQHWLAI

[4] = Selectivity ratio of Ki for NET to Ki for DAT
[5] = target: Sodium-dependent serotonin transporter (Homo sapiens, UniProt P31645); test: Displacement of [125I]-IDAM from SERT transfected in pig LLC-PK1 cells by radioligand competition binding assay; assay type: cell-based
Sodium-dependent serotonin transporter, sequence (P31645 whole entry): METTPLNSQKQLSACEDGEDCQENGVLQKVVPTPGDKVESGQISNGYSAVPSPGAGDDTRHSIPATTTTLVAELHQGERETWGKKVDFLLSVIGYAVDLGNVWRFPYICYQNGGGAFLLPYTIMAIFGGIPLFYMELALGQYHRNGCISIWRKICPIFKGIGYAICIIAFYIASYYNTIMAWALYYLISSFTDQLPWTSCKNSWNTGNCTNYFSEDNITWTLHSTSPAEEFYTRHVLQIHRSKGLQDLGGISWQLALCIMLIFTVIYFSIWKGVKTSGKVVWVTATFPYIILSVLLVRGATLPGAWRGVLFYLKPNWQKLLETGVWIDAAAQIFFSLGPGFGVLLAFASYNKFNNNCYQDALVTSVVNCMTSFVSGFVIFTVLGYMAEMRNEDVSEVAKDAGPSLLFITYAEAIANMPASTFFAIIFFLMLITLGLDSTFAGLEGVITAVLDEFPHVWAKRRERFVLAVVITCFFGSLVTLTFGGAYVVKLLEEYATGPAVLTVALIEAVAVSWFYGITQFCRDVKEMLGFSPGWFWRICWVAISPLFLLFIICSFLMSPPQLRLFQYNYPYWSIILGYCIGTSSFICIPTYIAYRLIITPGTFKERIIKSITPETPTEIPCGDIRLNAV

[6] = tested on: Nucleic Acid; test: Ratio of drug uptake in cortex to cerebellum in Sprague-Dawley rat at 25 uCi, iv after 120 mins; assay type: ADME, organism-based; conditions: in vivo, 2 h
Outline: (§1)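 Region-to-cerebellum uptake ratios were calculated from %ID/g values (n = 5 rats per time point). These came from normal male Sprague-Dawley rats given 25 µCi of the 18F-tracer through the femoral vein and dissected at 2, 60, 120 or 180 min. Tissue was gamma-counted, and cerebellum served as the non-target background region.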

[7] = tested on: Nucleic Acid; test: Ratio of drug uptake in striatum to cerebellum in Sprague-Dawley rat at 25 uCi, iv after 120 mins; assay type: ADME, organism-based; conditions: in vivo, 2 h; outline: as §1
[8] = tested on: Cerebellum; test: Drug uptake in Sprague-Dawley rat cerebellum at 25 uCi, iv after 120 mins by gamma counter; assay type: ADME, organism-based; conditions: in vivo, 2 h
Outline: (§2)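 Normal male Sprague-Dawley rats were given 25 µCi of the 18F-tracer via the femoral vein. Rats (n = 5 per time point) were sacrificed at 2, 60, 120 or 180 min post-injection. Brain regions were dissected and weighed, and radioactivity was gamma-counted. Values are %ID/g, calculated against diluted aliquots of the injected dose, as mean ± S.D.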

[9] = tested on: Hypothalamus; test: Drug uptake in Sprague-Dawley rat hypothalamus at 25 uCi, iv after 120 mins by gamma counter; assay type: ADME, organism-based; conditions: in vivo, 2 h; outline: as §2
[10] = tested on: Brain; test: Drug uptake in Sprague-Dawley rat brain at 25 uCi, iv after 120 mins by gamma counter; assay type: ADME, organism-based; conditions: in vivo, 2 h; outline: as §2
[11] = tested on: Nucleic Acid; test: Ratio of drug uptake in striatum to cerebellum in Sprague-Dawley rat at 25 uCi, iv after 180 mins; assay type: ADME, organism-based; conditions: in vivo, 3 h; outline: as §1
[12] = tested on: Hypothalamus; test: Drug uptake in Sprague-Dawley rat hypothalamus at 25 uCi, iv after 60 mins by gamma counter; assay type: ADME, organism-based; conditions: in vivo, 1 h; outline: as §2
[13] = tested on: Nucleic Acid; test: Ratio of drug uptake in striatum to cerebellum in Sprague-Dawley rat at 25 uCi, iv after 2 mins; assay type: ADME, organism-based; conditions: in vivo; outline: as §1
[14] = tested on: Nucleic Acid; test: Ratio of drug uptake in cortex to cerebellum in Sprague-Dawley rat at 25 uCi, iv after 180 mins; assay type: ADME, organism-based; conditions: in vivo, 3 h; outline: as §1
[15] = tested on: Hippocampus; test: Drug uptake in Sprague-Dawley rat hippocampus at 25 uCi, iv after 2 mins by gamma counter; assay type: ADME, organism-based; conditions: in vivo; outline: as §2
[16] = tested on: Striatum; test: Drug uptake in Sprague-Dawley rat striatum at 25 uCi, iv after 2 mins by gamma counter; assay type: ADME, organism-based; conditions: in vivo; outline: as §2
[17] = tested on: Cerebellum; test: Drug uptake in Sprague-Dawley rat cerebellum at 25 uCi, iv after 60 mins by gamma counter; assay type: ADME, organism-based; conditions: in vivo, 1 h; outline: as §2
[18] = Drug uptake in Sprague-Dawley rat putamen at 2.5 mCi, iv after 60 mins post injection measured by autoradiographic technique; assay type: ADME, organism-based; conditions: in vivo, 1 h
Outline: (§3)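 For ex vivo autoradiography, normal Sprague-Dawley rats received 2.5 mCi of the 18F-tracer intravenously and were sacrificed at 60 min post-injection. Brains were removed immediately, frozen and sectioned. Dried sections were exposed to film overnight in an autoradiographic cassette to map regional radioactivity.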

[19] = tested on: Cortex; test: Drug uptake in Sprague-Dawley rat cortex at 2.5 mCi, iv after 60 mins post injection measured by autoradiographic technique; assay type: ADME, organism-based; conditions: in vivo, 1 h; outline: as §3
[20] = tested on: Nucleic Acid; test: Ratio of drug uptake in hippocampus to cerebellum in Sprague-Dawley rat at 25 uCi, iv after 2 mins; assay type: ADME, organism-based; conditions: in vivo; outline: as §1
[21] = tested on: Hypothalamus; test: Drug uptake in Sprague-Dawley rat hypothalamus at 25 uCi, iv after 2 mins by gamma counter; assay type: ADME, organism-based; conditions: in vivo; outline: as §2
[22] = tested on: Nucleic Acid; test: Ratio of drug uptake in hypothalamus to cerebellum in Sprague-Dawley rat at 25 uCi, iv after 60 mins; assay type: ADME, organism-based; conditions: in vivo, 1 h; outline: as §1
[23] = Lipophilicity, log P of the compound; assay type: physicochemical; conditions: octanol/water
[24] = tested on: Nucleic Acid; test: Ratio of drug uptake in hippocampus to cerebellum in Sprague-Dawley rat at 25 uCi, iv after 180 mins; assay type: ADME, organism-based; conditions: in vivo, 3 h; outline: as §1
[25] = tested on: Striatum; test: Drug uptake in Sprague-Dawley rat striatum at 25 uCi, iv after 180 mins by gamma counter; assay type: ADME, organism-based; conditions: in vivo, 3 h; outline: as §2
[26] = tested on: Striatum; test: Drug uptake in Sprague-Dawley rat striatum at 25 uCi, iv after 60 mins by gamma counter; assay type: ADME, organism-based; conditions: in vivo, 1 h; outline: as §2
[27] = tested on: Striatum; test: Drug uptake in Sprague-Dawley rat striatum at 25 uCi, iv after 120 mins by gamma counter; assay type: ADME, organism-based; conditions: in vivo, 2 h; outline: as §2
[28] = tested on: Hippocampus; test: Drug uptake in Sprague-Dawley rat hippocampus at 25 uCi, iv after 60 mins by gamma counter; assay type: ADME, organism-based; conditions: in vivo, 1 h; outline: as §2
[29] = tested on: Hippocampus; test: Drug uptake in Sprague-Dawley rat hippocampus at 25 uCi, iv after 120 mins by gamma counter; assay type: ADME, organism-based; conditions: in vivo, 2 h; outline: as §2
[30] = tested on: Nucleic Acid; test: Ratio of drug uptake in hypothalamus to cerebellum in Sprague-Dawley rat at 25 uCi, iv after 2 mins; assay type: ADME, organism-based; conditions: in vivo; outline: as §1
[31] = tested on: Cerebellum; test: Drug uptake in Sprague-Dawley rat cerebellum at 25 uCi, iv after 180 mins by gamma counter; assay type: ADME, organism-based; conditions: in vivo, 3 h; outline: as §2
[32] = tested on: Brain; test: Drug uptake in Sprague-Dawley rat brain at 25 uCi, iv after 60 mins by gamma counter; assay type: ADME, organism-based; conditions: in vivo, 1 h; outline: as §2
[33] = tested on: Cerebellum; test: Drug uptake in Sprague-Dawley rat cerebellum at 25 uCi, iv after 2 mins by gamma counter; assay type: ADME, organism-based; conditions: in vivo; outline: as §2
[34] = tested on: Nucleic Acid; test: Ratio of drug uptake in hippocampus to cerebellum in Sprague-Dawley rat at 25 uCi, iv after 120 mins; assay type: ADME, organism-based; conditions: in vivo, 2 h; outline: as §1
[35] = tested on: Hypothalamus; test: Drug uptake in Sprague-Dawley rat hypothalamus at 25 uCi, iv after 180 mins by gamma counter; assay type: ADME, organism-based; conditions: in vivo, 3 h; outline: as §2
[36] = tested on: Striatum; test: Drug uptake in Sprague-Dawley rat striatum at 2.5 mCi, iv after 60 mins post injection measured by autoradiographic technique; assay type: ADME, organism-based; conditions: in vivo, 1 h; outline: as §3
[37] = tested on: Hippocampus; test: Drug uptake in Sprague-Dawley rat hippocampus at 25 uCi, iv after 180 mins by gamma counter; assay type: ADME, organism-based; conditions: in vivo, 3 h; outline: as §2
[38] = tested on: Cortex; test: Drug uptake in Sprague-Dawley rat cortex at 25 uCi, iv after 2 mins by gamma counter; assay type: ADME, organism-based; conditions: in vivo; outline: as §2
[39] = tested on: Nucleic Acid; test: Ratio of drug uptake in hypothalamus to cerebellum in Sprague-Dawley rat at 25 uCi, iv after 180 mins; assay type: ADME, organism-based; conditions: in vivo, 3 h; outline: as §1
[40] = tested on: Cortex; test: Drug uptake in Sprague-Dawley rat cortex at 25 uCi, iv after 60 mins by gamma counter; assay type: ADME, organism-based; conditions: in vivo, 1 h; outline: as §2
[41] = tested on: Cortex; test: Drug uptake in Sprague-Dawley rat cortex at 25 uCi, iv after 180 mins by gamma counter; assay type: ADME, organism-based; conditions: in vivo, 3 h; outline: as §2
[42] = Drug uptake in Sprague-Dawley rat caudate at 2.5 mCi, iv after 60 mins post injection measured by autoradiographic technique; assay type: ADME, organism-based, Caudate nucleus; conditions: in vivo, 1 h; outline: as §3
[43] = tested on: Brain; test: Drug uptake in Sprague-Dawley rat brain at 25 uCi, iv after 2 mins by gamma counter; assay type: ADME, organism-based; conditions: in vivo; outline: as §2
[44] = tested on: Nucleic Acid; test: Ratio of drug uptake in hypothalamus to cerebellum in Sprague-Dawley rat at 25 uCi, iv after 120 mins; assay type: ADME, organism-based; conditions: in vivo, 2 h; outline: as §1
[45] = tested on: Brain; test: Drug uptake in Sprague-Dawley rat brain at 25 uCi, iv after 180 mins by gamma counter; assay type: ADME, organism-based; conditions: in vivo, 3 h; outline: as §2
[46] = tested on: Nucleic Acid; test: Ratio of drug uptake in striatum to cerebellum in Sprague-Dawley rat at 25 uCi, iv after 60 mins; assay type: ADME, organism-based; conditions: in vivo, 1 h; outline: as §1
[47] = tested on: Cortex; test: Drug uptake in Sprague-Dawley rat cortex at 25 uCi, iv after 120 mins by gamma counter; assay type: ADME, organism-based; conditions: in vivo, 2 h; outline: as §2
[48] = tested on: Nucleic Acid; test: Ratio of drug uptake in cortex to cerebellum in Sprague-Dawley rat at 25 uCi, iv after 2 mins; assay type: ADME, organism-based; conditions: in vivo; outline: as §1
[49] = tested on: Nucleic Acid; test: Ratio of drug uptake in cortex to cerebellum in Sprague-Dawley rat at 25 uCi, iv after 60 mins; assay type: ADME, organism-based; conditions: in vivo, 1 h; outline: as §1
[50] = tested on: Nucleic Acid; test: Ratio of drug uptake in hippocampus to cerebellum in Sprague-Dawley rat at 25 uCi, iv after 60 mins; assay type: ADME, organism-based; conditions: in vivo, 1 h; outline: as §1

Sodium-dependent dopamine transporter, sequence (Q01959 whole entry): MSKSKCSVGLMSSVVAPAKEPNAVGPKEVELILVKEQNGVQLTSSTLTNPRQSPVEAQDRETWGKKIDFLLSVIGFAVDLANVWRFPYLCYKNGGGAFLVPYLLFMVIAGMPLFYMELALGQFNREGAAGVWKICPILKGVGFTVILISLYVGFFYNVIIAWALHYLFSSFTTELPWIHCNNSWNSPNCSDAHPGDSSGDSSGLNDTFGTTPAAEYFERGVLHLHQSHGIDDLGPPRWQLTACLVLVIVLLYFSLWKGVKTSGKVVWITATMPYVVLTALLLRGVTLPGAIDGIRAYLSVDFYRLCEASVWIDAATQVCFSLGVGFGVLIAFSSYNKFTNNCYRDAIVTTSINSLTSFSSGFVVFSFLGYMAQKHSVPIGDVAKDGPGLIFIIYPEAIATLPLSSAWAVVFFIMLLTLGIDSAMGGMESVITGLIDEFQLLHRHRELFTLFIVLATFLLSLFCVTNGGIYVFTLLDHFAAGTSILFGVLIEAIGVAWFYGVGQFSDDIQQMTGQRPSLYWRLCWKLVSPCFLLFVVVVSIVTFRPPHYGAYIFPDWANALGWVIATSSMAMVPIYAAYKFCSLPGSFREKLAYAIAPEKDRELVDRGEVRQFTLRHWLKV

CN1C2CCC1[C@@H](CNc1ccc(Br)nc1)[C@@H](c1ccc(Cl)cc1)C2 (stereo partly drawn)
Ratio Ki [1]: 0.6 | pKi [2]: 7.75 | pKi [3]: 7.31 | Ratio Ki [4]: 2.7 | pKi [5]: 7.98

CN1C2CCC1[C@@H](CNc1cccc(F)n1)[C@@H](c1ccc(Cl)cc1)C2 (stereo partly drawn)
Ratio Ki [1]: 5 | pKi [2]: 8.39 | pKi [3]: 7.18 | Ratio Ki [4]: 16 | pKi [5]: 7.69

COC(=O)[C@H]1[C@@H](c2ccc(F)cc2)C[C@H]2CC[C@H]1N2C
pKi [3]: 6.20 | pKi [5]: 6.74

CN1C2CCC1[C@@H](CN(C(=O)OC(C)(C)C)c1cccc([18F])n1)[C@@H](c1ccc(Cl)cc1)C2 (stereo partly drawn)
Ratio [6]: 1.4 | Ratio [7]: 2.54 | Drug uptake [8]: 0.05 % ID/g | Drug uptake [9]: 0.06 % ID/g | Drug uptake [10]: 0.07 % ID/g | Ratio [11]: 3.14 | Drug uptake [12]: 0.29 % ID/g | Ratio [13]: 0.82 | Ratio [14]: 0.96 | Drug uptake [15]: 0.36 % ID/g | Drug uptake [16]: 0.4 % ID/g | Drug uptake [17]: 0.23 % ID/g | Drug uptake [18]: Active | Drug uptake [19]: Active | Ratio [20]: 0.72 | Drug uptake [21]: 0.4 % ID/g | Ratio [22]: 1.24 | logP [23]: 1.88 | Ratio [24]: 1.81 | Drug uptake [25]: 0.09 % ID/g | Drug uptake [26]: 0.47 % ID/g | Drug uptake [27]: 0.12 % ID/g | Drug uptake [28]: 0.28 % ID/g | Drug uptake [29]: 0.08 % ID/g | Ratio [30]: 0.81 | Drug uptake [31]: 0.03 % ID/g | Drug uptake [32]: 0.26 % ID/g | Drug uptake [33]: 0.49 % ID/g | Ratio [34]: 1.61 | Drug uptake [35]: 0.04 % ID/g | Drug uptake [36]: Active | Drug uptake [37]: 0.05 % ID/g | Drug uptake [38]: 0.45 % ID/g | Ratio [39]: 1.51 | Drug uptake [40]: 0.28 % ID/g | Drug uptake [41]: 0.03 % ID/g | Drug uptake [42]: Active | Drug uptake [43]: 0.4 % ID/g | Ratio [44]: 1.31 | Drug uptake [45]: 0.04 % ID/g | Ratio [46]: 2.02 | Drug uptake [47]: 0.07 % ID/g | Ratio [48]: 0.91 | Ratio [49]: 1.21 | Ratio [50]: 1.21

COC(=O)[C@@H]1C2CCC(C[C@@H]1c1ccc(Cl)cc1)N2C (stereo partly drawn)
pKi [2]: 8.29

CN1C2CCC1[C@@H](C(=O)Nc1cccc(F)n1)[C@@H](c1ccc(Cl)cc1)C2 (stereo partly drawn)
Ratio Ki [1]: 229 | pKi [2]: 6.90 | pKi [3]: 4.77 | Ratio Ki [4]: 133 | pKi [5]: 4.54

Reference: ChEMBL document CHEMBL1914398, “Synthesis and evaluation of novel N-fluoropyridyl derivatives of tropane as potential PET imaging agents for the dopamine transporter” (Bioorg Med Chem Lett, 2011)
